Measured values taken from ChEMBL document CHEMBL1124281, “A new series of ellipticine derivatives (1-(alkylamino)-9-methoxyellipticine). Synthesis, DNA binding, and biological properties” (J Med Chem, 1988).

How the values were obtained:
Nucleic Acid [1] = experiment: Maximum number of sites; assay type: nucleic-acid assay; details: Bos taurus
Summary of the method: (§1)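 Calf thymus DNA binding by direct fluorescence titration (excitation 310 nm, emission 540 nm) in 10 mM acetate buffer, 100 mM NaCl, pH 5.2, 20 °C. Scatchard plots gave apparent association constant Kapp and apparent binding sites per nucleotide r_app. Drug stocks 5×10^-3 M in 50% DMSO/water, diluted in buffer.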

Nucleic Acid [2] = experiment: Apparent binding constant (Kapp) to DNA, by direct fluorimetric titration, at pH 5; 10e-6; assay type: nucleic-acid assay; details: Bos taurus; summary of the method: as §1
L1210 = experiment: In vitro cytotoxicity by growth inhibition in L1210 cells; assay type: functional; details: Mus musculus, read-out: ID50 (the source's name)
Summary of the method: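 L1210 leukemia suspension cultures in RPMI with fetal calf serum, 37 °C, 6% CO2; 10^4 cells/mL exponential phase exposed in duplicate to drug at final 10^-5–10^-8 M for 48 h. Cells counted electronically, viability by trypan blue exclusion; ID50 (50% growth inhibition vs untreated controls) from regression of % inhibition against log dose.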

Mus musculus [3] = experiment: Increase in life of span over controls, 10e5 L1210 cells per mouse of 20 g, by ip route LD0/10 ata conc of LD0/10(N); assay type: functional; design: unit not given here
Summary of the method: (§2)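 Random DBA/2 female mice of 20 g were inoculated ip with 10^5 L1210 leukemia cells. A single ip dose in 200 μL water was given 24 h later, at LD0/10, LD0/5 or LD0/2, with 10 mice per dose and 20 controls. Deaths were counted daily at the same hour. ILS was taken from treated versus control median survival time, and cured mice were counted.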

Mus musculus [4] = experiment: Increase in life of span over controls, 10e5 L1210 cells per mouse of 20 g, by ip route LD0/10 ata conc of LD0/5(N); assay type: functional; summary of the method: as §2
Mus musculus [5] = experiment: In vivo antitumor effect, expressed as the lethal dose (LD100), administered by intraperitoneal route; assay type: ADME, organism-based; details: ip
Mus musculus [6] = experiment: In vivo antitumor effect, expressed as the highest nonlethal dose (LD0), administered by intraperitoneal route; assay type: ADME, organism-based; details: ip
NIH3T3 = experiment: In vitro cytotoxicity by growth inhibition in NIH3T3 cells; assay type: functional; details: Mus musculus, read-out: ID50 (the source's name)
Summary of the method: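 NIH-3T3 mouse fibroblasts in DMEM, 5% fetal calf serum, 37 °C, 6% CO2, seeded at 7.5×10^3 cells/cm²; drug added 24 h later and growth followed for three days. Trypsinized cells counted electronically; ID50 taken as 50% growth inhibition vs controls, from regression against log dose.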

Mus musculus [7] = experiment: Increase in life of span over controls, 10e5 L1210 cells per mouse of 20 g, by ip route LD0/10 at a conc of LD0/2(N); assay type: functional; summary of the method: as §2
Mus musculus [8] = experiment: Increase in life of span over controls, 10e5 L1210 cells per mouse of 20 g, by ip route LD0/10 at a conc of LD0/5(N); assay type: functional; summary of the method: as §2
Mus musculus [9] = experiment: Increase in life of span over controls, 10e5 L1210 cells per mouse of 20 g, by ip route LD0/10 ata conc of LD0/2(N); assay type: functional; summary of the method: as §2

Compound: COc1ccc2[nH]c3c(C)c4ccnc(NCCC(C)C)c4c(C)c3c2c1
- rapp (Nucleic Acid [1]): 0.2
- K app (Nucleic Acid [2]): 3.75e+06 M⁻¹
- IC50 (L1210): 800 nM
- ILS (Mus musculus [3]): 10
- ILS (Mus musculus [4]): 5
- LD100 (Mus musculus [5]): 350 mg/kg
- LD0 (Mus musculus [6]): 300 mg/kg
- IC50 (NIH3T3): 500 nM

Compound: COc1ccc2[nH]c3c(C)c4ccnc(NCC(C)C)c4c(C)c3c2c1
- rapp (Nucleic Acid [1]): 0.17
- K app (Nucleic Acid [2]): 2.35e+06 M⁻¹
- IC50 (L1210): 90 nM
- LD0 (Mus musculus [6]): > 200 mg/kg
- IC50 (NIH3T3): 300 nM

Compound: CCCNc1nccc2c(C)c3[nH]c4ccc(OC)cc4c3c(C)c12
- rapp (Nucleic Acid [1]): 0.2
- K app (Nucleic Acid [2]): 2e+06 M⁻¹
- IC50 (L1210): 100 nM
- ILS (Mus musculus [3]): 0
- ILS (Mus musculus [4]): 2
- LD100 (Mus musculus [5]): 200 mg/kg
- LD0 (Mus musculus [6]): 100 mg/kg
- IC50 (NIH3T3): 300 nM

Compound: CCNc1nccc2c(C)c3[nH]c4ccc(OC)cc4c3c(C)c12
- rapp (Nucleic Acid [1]): 0.2
- K app (Nucleic Acid [2]): 2.15e+06 M⁻¹
- IC50 (L1210): 50 nM
- ILS (Mus musculus [7]): 42
- ILS (Mus musculus [8]): 13
- ILS (Mus musculus [3]): 2
- LD100 (Mus musculus [5]): 90 mg/kg
- LD0 (Mus musculus [6]): 70 mg/kg
- IC50 (NIH3T3): 300 nM

Compound: COc1ccc2[nH]c3c(C)c4ccnc(N)c4c(C)c3c2c1
- rapp (Nucleic Acid [1]): 0.2
- K app (Nucleic Acid [2]): 1e+06 M⁻¹
- IC50 (L1210): 100 nM
- ILS (Mus musculus [3]): 21
- ILS (Mus musculus [4]): 39
- LD100 (Mus musculus [5]): 70 mg/kg
- LD0 (Mus musculus [6]): 60 mg/kg
- ILS (Mus musculus [9]): 93
